Laboratory results reported in PMC7379967 (The Febs Journal, 2018).

Target: human neutrophil proMMP‐9 (Homo sapiens, UniProt P14780)
Format: biochemical
Settings: zymography
Summary of the method: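 Neutrophil proMMP-9 was incubated with recombinant human MMP-3 catalytic domain (enzyme/substrate 1/20), either alone or with galectin-3 (proMMP-9/galectin-3 1/10). Samples were taken at 0, 0.16, 0.5, 1, 2 and 3 h. Galectins were expressed in E. coli BL21-AI and affinity-purified on α-lactose agarose. Conversion to active MMP-9 was read by gelatin zymography, with recombinant proMMP-9 standard loaded as a reference.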

human neutrophil proMMP‐9, sequence (P14780 20-707 limits assumed): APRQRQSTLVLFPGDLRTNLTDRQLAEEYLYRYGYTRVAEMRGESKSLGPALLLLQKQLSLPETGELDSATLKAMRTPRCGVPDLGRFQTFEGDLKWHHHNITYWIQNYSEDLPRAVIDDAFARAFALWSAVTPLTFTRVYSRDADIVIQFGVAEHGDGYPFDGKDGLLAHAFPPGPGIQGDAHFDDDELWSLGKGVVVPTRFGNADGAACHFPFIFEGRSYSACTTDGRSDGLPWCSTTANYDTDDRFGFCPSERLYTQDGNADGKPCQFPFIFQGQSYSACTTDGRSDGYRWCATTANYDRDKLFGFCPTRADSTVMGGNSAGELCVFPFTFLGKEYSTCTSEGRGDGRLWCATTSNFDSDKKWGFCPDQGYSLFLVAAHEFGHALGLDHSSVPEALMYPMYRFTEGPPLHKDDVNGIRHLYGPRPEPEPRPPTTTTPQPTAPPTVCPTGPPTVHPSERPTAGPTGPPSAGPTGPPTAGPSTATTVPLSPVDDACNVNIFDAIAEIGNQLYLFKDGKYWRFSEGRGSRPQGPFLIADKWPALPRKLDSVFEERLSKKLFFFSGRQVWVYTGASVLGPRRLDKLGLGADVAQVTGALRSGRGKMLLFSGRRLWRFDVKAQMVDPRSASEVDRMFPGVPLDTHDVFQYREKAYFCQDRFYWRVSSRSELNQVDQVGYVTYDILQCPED

galectin‐3: human galectin‐3 (Met1‐Ile250) fused to C‐terminal tag SG(H)6SC, expressed in E. coli
effect on stepwise activation of neutrophil proMMP‐9 by MMP‐3 (cdMMP‐3 1/20, proMMP‐9/galectin‐3 1/10, 0-3 h, Fig. 9A): reduced
effect on activation of neutrophil proMMP‐9 by MMP‐3, overnight incubation (overnight, proMMP‐9/galectin‐3 1/10, Fig. 9B): prevented activation by MMP‐3
